Assay [1] deals with T1, S-adenosylmethionine decarboxylase proenzyme (Homo sapiens, UniProt P17707).
T1 sequence (P17707 whole entry): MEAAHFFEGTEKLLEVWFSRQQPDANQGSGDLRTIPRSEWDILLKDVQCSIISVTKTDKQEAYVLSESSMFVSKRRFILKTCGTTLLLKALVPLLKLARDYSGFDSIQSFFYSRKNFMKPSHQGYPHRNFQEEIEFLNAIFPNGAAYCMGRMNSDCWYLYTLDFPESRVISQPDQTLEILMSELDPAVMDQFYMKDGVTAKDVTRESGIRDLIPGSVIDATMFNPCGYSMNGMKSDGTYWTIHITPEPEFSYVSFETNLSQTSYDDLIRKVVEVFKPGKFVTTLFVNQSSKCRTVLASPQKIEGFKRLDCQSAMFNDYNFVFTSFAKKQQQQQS
The assay can be described thus: Inhibition of recombinant human N-terminal His6-tagged AdoMetDC expressed in Escherichia coli BL21/DE3 cells at pH 7.2 by RapidFire-MS-based enzyme activity assay.

Assay [2] can be described thus: Inhibition of recombinant Trypanosoma brucei N-terminal His6-tagged AdoMetDC/prozyme hetrodimer expressed in Escherichia coli BL21/DE3 cells at pH 7.2 by RapidFire-MS-based enzyme activity assay.
Assay [3] has as its system Trypanosoma brucei brucei. The assay can be described thus: Antitrypanosomal activity against blood stream form Trypanosoma brucei brucei Lister 427 at 25 uM after 48 hrs by CellTiter-Glo assay. Format: functional. The procedure, abridged:
(§1)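 Bloodstream-form parasites grown in HMI-19 with fetal bovine serum, exposed 48 h to a 3-fold serial dilution (0.0038–25 μM or 0.015–100 μM final; 0.1% DMSO vehicle). Cell density read by ATP bioluminescence (CellTiter-Glo). Triplicate; EC50 from normalized response vs log concentration fit, bottom fixed at 0, Hill slope fixed at –8 when curve steepness gave ambiguous fit. Percent inhibition given at top concentration when <50%.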
In general terms: Cellular ATP, detected with luciferase, serves as a proxy for viable cell number.

The subject of assay [4] is Trypanosoma brucei. The assay can be described thus: Inhibition of recombinant Trypanosoma brucei N-terminal His6-tagged AdoMetDC/prozyme hetrodimer expressed in Escherichia coli BL21/DE3 cells at 180 uM at pH 7.2 by RapidFire-MS-based enzyme activity assay. Summed up:
(§2)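 Steady-state decarboxylation of S-adenosyl-L-methionine by purified TbAdoMetDC/prozyme at pH 7.2; decarboxylated AdoMet product read by RapidFire–MS. Inhibitor added from DMSO to 2% final DMSO. Percent inhibition reported at the top tested concentration when mean inhibition stayed below 50%; triplicate.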

The nature of assay [5]: Inhibition of recombinant Trypanosoma brucei N-terminal His6-tagged AdoMetDC/prozyme hetrodimer expressed in Escherichia coli BL21/DE3 cells at pH 6.8 by RapidFire-MS-based enzyme activity assay.
Assay [6] concerns Trypanosoma brucei. The assay can be described thus: Inhibition of recombinant Trypanosoma brucei N-terminal His6-tagged AdoMetDC/prozyme hetrodimer expressed in Escherichia coli BL21/DE3 cells at 21 uM at pH 7.2 by RapidFire-MS-based enzyme activity assay. Summed up:
as §2

A short description of assay [7]: Selectivity ratio of IC50 for recombinant human N-terminal His6-tagged AdoMetDC expressed in Escherichia coli BL21/DE3 cells to IC50 for recombinant Trypanosoma brucei N-terminal His6-tagged AdoMetDC/prozyme hetrodimer expressed in Escherichia coli BL21/DE3 cells. Summed up: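 Both enzymes assayed at pH 7.2 by RapidFire–MS, monitoring decarboxylated AdoMet. Inhibitor run as a 3-fold dilution series from 0.01 to 180 μM final, with 2% DMSO final. Data normalized to 0.5 μM Genz-644131 as full inhibition. IC50 fitted with bottom fixed at 0 and Hill slope fixed at −1, triplicate. Ratio is human IC50 over parasite IC50.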

The target in assay [8] is T2, S-adenosylmethionine decarboxylase proenzyme (Homo sapiens) (UniProt P17707).
T2 sequence (whole entry): T1 sequence (P17707 whole entry)
The assay can be described thus: Inhibition of recombinant human N-terminal His6-tagged AdoMetDC expressed in Escherichia coli BL21/DE3 cells at 180 uM at pH 7.2 by RapidFire-MS-based enzyme activity assay.

Assay [9] has as its target T2, S-adenosylmethionine decarboxylase proenzyme (Homo sapiens). The assay can be described thus: Inhibition of recombinant human N-terminal His6-tagged AdoMetDC expressed in Escherichia coli BL21/DE3 cells at 63 uM at pH 7.2 by RapidFire-MS-based enzyme activity assay.
Assay [10] has as its system Trypanosoma brucei brucei. The assay can be described thus: Antitrypanosomal activity against bloodstream form Trypanosoma brucei brucei Lister 427 after 48 hrs by CellTiter-Glo assay. In kind it is functional. The settings on record: Lister 427, 48 h. Summed up:
as §1

The target of assay [11] is T3, S-adenosylmethionine decarboxylase proenzyme (Trypanosoma brucei brucei) (UniProt P50244).
T3 sequence (whole entry): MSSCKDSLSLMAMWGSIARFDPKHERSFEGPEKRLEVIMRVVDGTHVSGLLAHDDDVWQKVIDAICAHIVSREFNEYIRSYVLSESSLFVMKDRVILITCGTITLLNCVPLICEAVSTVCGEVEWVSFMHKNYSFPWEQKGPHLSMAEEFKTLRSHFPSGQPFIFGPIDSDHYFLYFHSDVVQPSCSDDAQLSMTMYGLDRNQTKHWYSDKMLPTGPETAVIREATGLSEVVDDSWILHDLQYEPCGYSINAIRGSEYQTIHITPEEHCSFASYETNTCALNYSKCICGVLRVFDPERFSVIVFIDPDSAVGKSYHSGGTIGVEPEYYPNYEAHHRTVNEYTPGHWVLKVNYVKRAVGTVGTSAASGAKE
The assay can be described thus: Inhibition of AdoMetDC in bloodstream form Trypanosoma brucei brucei Lister 427 assessed as increase in prozyme level at 1.5 times EC50 after 24 hrs by Western blot method. A general note: A western blot detects proteins with antibodies after separation by electrophoresis.

The test system of assay [12] is Trypanosoma brucei. The assay can be described thus: Inhibition of recombinant Trypanosoma brucei N-terminal His6-tagged AdoMetDC/prozyme hetrodimer expressed in Escherichia coli BL21/DE3 cells at 63 uM at pH 7.2 by RapidFire-MS-based enzyme activity assay. The procedure, abridged: as §2

We go through 39 compounds from ChEMBL document CHEMBL4033778, “Species-Selective Pyrimidineamine Inhibitors of Trypanosoma brucei S-Adenosylmethionine Decarboxylase” (J Med Chem, 2018).

Molecules are shown by their SMILES. The source made the active and inactive calls. No cut-off for these calls is given here.

As a reminder, the IC50 is the midpoint of a concentration-inhibition curve. For orientation: inhibition means the drop in the measured response relative to a control, in per cent.

Consider `Cc1cc(Nc2cccc(Cl)c2C)nc(N)n1`, for which the IC50 in assay [1] and in [2] was above 180 µM each time. The Activity in assay [3] is listed as 29%.
Consider `Cc1cc(N)cc(Nc2cc(Cl)cc(Cl)c2)n1`, for which, in assay [1], the IC50 is above 180 µM. Also, the inhibition in the assay with Trypanosoma brucei [4] came to 24%.
Take `Cc1cc(Nc2cccc(Br)c2)nc(N)n1`: the IC50 in assay [1] is above 180 µM. Moreover, the inhibition in the assay on Trypanosoma brucei [4] amounted to 41%.
In the case of `Nc1cc(Nc2cc(Cl)cc(Cl)c2)nc(N)n1`, the IC50 in [1] was above 180 µM; in assay [5] it was 5.8 µM; in assay [2], 48 µM.
As to `Cc1cc(Nc2cc(Cl)c(Oc3ccccc3)c(Cl)c2)nc(N)n1`, the IC50 in assay [1] is above 180 µM. The inhibition in the assay with Trypanosoma brucei [4] was 38%.
On the same counts, the results for `Cc1cc(Nc2cc(Cl)cc(-c3ccc(N(C)C)cc3)c2)nc(N)n1` are above 180 µM and 34%.
As to `Cc1cc(Nc2cc(C(F)(F)F)ccc2Cl)nc(N)n1`, the IC50 was above 180 µM in [1] and 199 µM in [2]. Moreover, in assay [3], the Activity is given as 28%.
The like results for `Cc1cc(Nc2ccc(Cl)cc2Cl)nc(N)n1` were, in that order, above 180 µM, above 180 µM and 28%.
Turning to `Cc1cc(Nc2cc(Cl)ccc2C)nc(N)n1`, the IC50 in assay [1] and in [2] was above 180 µM each time. The compound further displayed an Activity in assay [3] of 28%.
As for `CC(=O)c1ccc(-c2cc(Cl)cc(Nc3cc(C)nc(N)n3)c2)cc1`, the IC50 in assay [1] was above 21 µM. In addition, the inhibition in the assay with Trypanosoma brucei [6] is 28%.
As to `Cc1cc(Nc2cc(Cl)cc(-c3cncs3)c2)nc(N)n1`, the IC50 in assay [1] is above 21 µM. Further, the inhibition in the assay with Trypanosoma brucei [6] worked out at 42%.
Regarding `Cc1cc(Nc2cc(Br)cc(Br)c2)nc(N)n1`, the Ratio IC50 in assay [7] is above 100. The IC50 in assay [2] stood at 1.9 µM. Moreover, the inhibition in assay [8] came out at 31%.
For `Cc1cc(Nc2cccc(Cl)c2)nc(N)n1`, the IC50 in assay [1] is above 180 µM. The inhibition in the assay with Trypanosoma brucei [4] came out at 35%.
On to `Cc1cc(Nc2ccc(Br)cc2F)nc(N)n1`, for which the IC50 in [1] and in assay [2] was above 180 µM throughout. In assay [3], this compound came in with an Activity of 25%.
Turning to `COC(=O)c1cc(Nc2cc(C)nc(N)n2)cc(C(=O)OC)c1`, in assay [1], the IC50 is above 180 µM. Besides, the inhibition in the assay on Trypanosoma brucei [4] stood at 40%.
For the compound `Cc1cc(Nc2cc(Br)cc(OCC(F)(F)F)c2)nc(N)n1`, the Ratio IC50 in assay [7] turned out to be 27. In addition, the IC50 was 44 µM in [1] and 1.6 µM in assay [2].
In the case of `Cc1cc(Nc2cccc(S(F)(F)(F)(F)F)c2)nc(N)n1`, the IC50 in assay [1] was above 180 µM. Besides, the inhibition with Trypanosoma brucei [4] worked out at 23%.
In the case of `Cc1cc(Nc2cc(Cl)cc(-c3ccccc3)c2)nc(N)n1`, the IC50 in assay [2] amounted to 3.3 µM. For the same compound, in assay [9], the inhibition is 30%.
Consider `C=CCOc1cc(Br)cc(Nc2cc(C)nc(N)n2)c1`, for which the figures for the IC50 in assay [2] and in [10] were 4.5 µM and 4.4 µM, respectively. The inhibition in assay [8] worked out at 28%.
With `Cc1nc(N)cc(Nc2cc(Cl)cc(Br)c2)n1`, in [1], the IC50 is above 180 µM. Also, in the assay on Trypanosoma brucei [4], the inhibition turned out to be 24%.
Take `Nc1nc(Nc2cc(Cl)cc(Cl)c2)cc(-c2ccccc2)n1`: the half-inhibitory concentration (IC50) in assay [1] was above 21 µM. In the assay with Trypanosoma brucei [6], the inhibition was found to be 24%.
In the case of `Cc1cc(Nc2ccc(Cl)cc2)nc(N)n1`, the IC50 in assay [1] and in assay [2] was above 180 µM throughout. The compound also gave an Activity in assay [3] of 28%.
Consider `Cc1cc(Nc2ccc(F)c(F)c2)nc(N)n1`, for which the IC50 in assay [1] is above 180 µM. The same compound returned an Activity in assay [3] of 25%. For the same compound, the inhibition in the assay with Trypanosoma brucei [4] stood at 33%.
On to `Cc1cc(Nc2cc(Cl)cc(-c3ccc(F)c(Cl)c3)c2)nc(N)n1`, for which the IC50 in assay [1] is above 180 µM; in assay [2] it was 157 µM; in assay [10] it was 3.2 µM.
Consider `Cc1cc(Nc2cc(Cl)c(F)c(Cl)c2)nc(N)n1`, for which the Ratio IC50 in assay [7] was above 100. Also, the IC50 in [2] amounted to 1.5 µM.
On to `Cc1cc(Nc2cc(Cl)ccc2Cl)nc(N)n1`, for which the figures for the IC50 in [1] and in assay [2] were above 180 µM and 115 µM, respectively. Also, the Activity in assay [3] worked out at 23%.
On the same counts, the results for `Cc1cc(Nc2cccc(Cl)c2Cl)nc(N)n1` are above 180 µM, 137 µM and 27%.
As to `Cc1nc(N)nc(Nc2cc(Cl)cc(Cl)c2)c1C`, the IC50 in assay [2] was 4.8 µM. Further, the inhibition in assay [8] was 25%.
With `Nc1nc(Cl)cc(Nc2cc(Cl)cc(Cl)c2)n1`, the inhibition entry in assay [11] is “inactive”. In addition, the IC50 in assay [1] and in [2] was above 180 µM in each case.
On to `Cc1cc(Nc2cc(Cl)cc(-c3cc4ccccc4o3)c2)nc(N)n1`, for which the IC50 in assay [1] is above 63 µM. For the same compound, the inhibition in the assay on Trypanosoma brucei [12] came to 23%.
`Cc1cc(Nc2cc(Cl)cc(C(F)(F)F)c2)nc(N)n1`: in assay [2], the IC50 stood at 3.9 µM. Further, the inhibition in [8] amounted to 39%.
Take `COc1cc(Nc2cc(C)nc(N)n2)cc(OC)c1`: the IC50 in assay [2] worked out at 17 µM. Further, the inhibition in assay [8] worked out at 21%.
The like results for `Cc1cc(Nc2cc(Cl)cc(-c3ccsc3)c2)nc(N)n1` were, in that order, 26 µM and 30%.
For the compound `Cc1cc(Nc2cc(Cl)c(O)c(Cl)c2)nc(N)n1`, the IC50 in [1] is above 180 µM. Moreover, the inhibition in the assay on Trypanosoma brucei [4] worked out at 33%.
As to `Cc1cc(Nc2cc(Cl)cc(-c3ccoc3)c2)nc(N)n1`, the IC50 in assay [2] is 7.4 µM; in assay [10], 7.1 µM. Besides, the inhibition in assay [8] worked out at 30%.
Consider `CSc1cccc(Nc2cc(C)nc(N)n2)c1`, for which the IC50 in assay [2] was determined as 149 µM. For the same compound, in [8], the inhibition was 23%.
For `Nc1cnccc1Nc1cc(Cl)cc(Cl)c1`, the IC50 in assay [1] was above 180 µM. For the same compound, the inhibition with Trypanosoma brucei [4] is 21%.
As to `Nc1nccc(Nc2cc(Cl)cc(Cl)c2)n1`, in assay [11], the inhibition result is “Active”. Besides, the IC50 in [1] was above 180 µM; in [2] it was 13 µM.
Consider `Cc1cc(Nc2cc(Cl)cc(Cl)c2)ncn1`, for which the inhibition result in [11] is “inactive”. The IC50 in assay [1] and in assay [2] was above 180 µM throughout.
